In ChEMBL document CHEMBL1132571, “1-aryl-4-[(5-methoxy-1,2,3, 4-tetrahydronaphthalen-1-yl)alkyl]piperazines and their analogues: influence of the stereochemistry of the tetrahydronaphthalen-1-yl nucleus on 5-HT1A receptor affinity and selectivity versus alpha1 and D2 receptors. 5” (J Med Chem, 1999):

Legend:
[1] = Selectivity for alpha-1 receptor compared to 5-HT1A receptor.
[2] = Selectivity for D2 receptor compared to 5-HT1A receptor.
[3] = target: T1, 5-hydroxytryptamine receptor 1A (Rattus norvegicus, UniProt P19327); test: In vitro inhibition of [3H]8-OH-DPAT binding to rat 5-HT 1a receptors.
T1 sequence (P19327 whole entry): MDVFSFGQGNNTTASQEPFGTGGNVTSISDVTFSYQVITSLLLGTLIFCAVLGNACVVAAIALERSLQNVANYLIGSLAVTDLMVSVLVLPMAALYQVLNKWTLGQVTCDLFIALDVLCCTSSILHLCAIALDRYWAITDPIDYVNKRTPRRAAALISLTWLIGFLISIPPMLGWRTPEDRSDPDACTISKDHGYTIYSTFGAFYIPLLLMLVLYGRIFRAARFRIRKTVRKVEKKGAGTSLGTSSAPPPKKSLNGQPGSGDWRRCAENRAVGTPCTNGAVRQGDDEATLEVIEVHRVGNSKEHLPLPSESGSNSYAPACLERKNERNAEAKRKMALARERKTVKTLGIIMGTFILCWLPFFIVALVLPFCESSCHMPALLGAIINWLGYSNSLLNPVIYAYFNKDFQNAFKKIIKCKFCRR
Outline: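 Rat hippocampal membranes labelled with [3H]-8-OH-DPAT by standard binding methods, in competition with eight to nine test concentrations. Specific binding was over 80% of total. IC50 derived from inhibition of specific radioligand binding by LIGAND analysis.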

[4] = target: T2, Adrenergic receptor alpha-1 (Rattus norvegicus, UniProt P15823+P23944+P43140); test: In vitro inhibition of [3H]prazosin binding to rat alpha-1 adrenergic receptors.; format: protein assay
T2 sequence (P15823 whole entry): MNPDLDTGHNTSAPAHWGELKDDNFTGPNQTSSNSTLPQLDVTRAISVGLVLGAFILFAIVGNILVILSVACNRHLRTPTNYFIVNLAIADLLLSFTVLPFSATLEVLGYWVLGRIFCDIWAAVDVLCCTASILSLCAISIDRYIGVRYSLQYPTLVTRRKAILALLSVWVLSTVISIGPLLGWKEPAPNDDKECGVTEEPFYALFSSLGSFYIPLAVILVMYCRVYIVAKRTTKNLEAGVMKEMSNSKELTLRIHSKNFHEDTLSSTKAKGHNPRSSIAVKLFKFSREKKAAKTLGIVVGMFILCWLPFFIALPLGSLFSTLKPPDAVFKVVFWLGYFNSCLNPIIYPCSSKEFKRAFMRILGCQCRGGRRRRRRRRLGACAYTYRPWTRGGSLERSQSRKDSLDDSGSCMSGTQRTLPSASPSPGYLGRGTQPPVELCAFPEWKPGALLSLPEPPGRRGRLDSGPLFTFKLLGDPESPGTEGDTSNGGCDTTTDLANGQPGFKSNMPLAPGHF
T2 sequence (P23944 whole entry): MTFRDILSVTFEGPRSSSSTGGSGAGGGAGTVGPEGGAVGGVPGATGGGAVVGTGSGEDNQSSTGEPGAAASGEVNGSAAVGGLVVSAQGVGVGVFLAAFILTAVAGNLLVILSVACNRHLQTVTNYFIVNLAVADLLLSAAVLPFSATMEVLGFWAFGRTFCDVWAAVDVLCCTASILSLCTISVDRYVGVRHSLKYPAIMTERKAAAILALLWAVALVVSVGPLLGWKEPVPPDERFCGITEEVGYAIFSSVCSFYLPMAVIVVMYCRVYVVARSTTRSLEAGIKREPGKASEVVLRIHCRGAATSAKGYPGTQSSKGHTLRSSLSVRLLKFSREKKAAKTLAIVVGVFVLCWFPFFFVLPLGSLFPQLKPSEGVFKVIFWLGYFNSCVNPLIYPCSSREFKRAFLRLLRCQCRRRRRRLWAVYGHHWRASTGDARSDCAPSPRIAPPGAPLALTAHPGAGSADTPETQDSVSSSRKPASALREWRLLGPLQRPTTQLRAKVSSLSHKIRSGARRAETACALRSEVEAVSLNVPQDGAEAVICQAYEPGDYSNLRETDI
T2 sequence (P43140 whole entry): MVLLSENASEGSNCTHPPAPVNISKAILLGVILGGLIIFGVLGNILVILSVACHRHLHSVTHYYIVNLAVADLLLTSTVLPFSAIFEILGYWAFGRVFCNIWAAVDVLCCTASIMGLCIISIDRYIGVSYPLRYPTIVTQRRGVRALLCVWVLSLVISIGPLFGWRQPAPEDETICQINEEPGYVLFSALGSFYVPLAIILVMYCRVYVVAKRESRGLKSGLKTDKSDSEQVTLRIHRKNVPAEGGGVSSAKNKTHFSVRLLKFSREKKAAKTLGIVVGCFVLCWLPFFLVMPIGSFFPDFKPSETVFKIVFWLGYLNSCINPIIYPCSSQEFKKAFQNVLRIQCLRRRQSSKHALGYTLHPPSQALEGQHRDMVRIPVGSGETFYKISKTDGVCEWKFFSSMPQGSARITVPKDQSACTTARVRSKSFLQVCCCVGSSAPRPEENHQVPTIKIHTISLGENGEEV
Outline: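 [3H]Prazosin displacement in rat brain cortex membranes, standard binding procedure, with eight to nine concentrations of each hydrochloride salt. Specific binding was above 80% of total. LIGAND program used to obtain IC50 from inhibition of specific binding.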

D(2) dopamine receptor = D(2) dopamine receptor (Rattus norvegicus, UniProt P61169); test: In vitro inhibition of [3H]spiroperidol binding to rat Dopamine D2 receptors.
Chain of D(2) dopamine receptor (P61169 whole entry): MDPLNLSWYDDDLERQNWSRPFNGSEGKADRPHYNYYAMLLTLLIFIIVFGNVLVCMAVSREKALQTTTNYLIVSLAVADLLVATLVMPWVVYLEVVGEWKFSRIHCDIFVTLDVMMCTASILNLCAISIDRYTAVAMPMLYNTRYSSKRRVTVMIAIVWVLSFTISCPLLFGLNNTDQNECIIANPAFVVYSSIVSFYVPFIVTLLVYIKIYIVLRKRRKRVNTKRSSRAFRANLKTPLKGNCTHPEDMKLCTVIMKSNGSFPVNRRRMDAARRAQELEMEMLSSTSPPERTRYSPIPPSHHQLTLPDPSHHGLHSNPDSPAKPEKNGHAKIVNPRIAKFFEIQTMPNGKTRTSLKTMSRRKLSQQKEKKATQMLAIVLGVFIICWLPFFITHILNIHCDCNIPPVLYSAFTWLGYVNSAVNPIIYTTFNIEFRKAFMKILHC

| Structure (SMILES) | Selectivity [1] | Selectivity [2] | IC50 [3] [nM] | IC50 [4] [nM] | IC50 (D(2) dopamine receptor) [nM] |
| --- | --- | --- | --- | --- | --- |
| COc1ccccc1N1CCN(CCN[C@@H]2CCCc3c(OC)cccc32)CC1 | 100 | 320 | 10 | 1000 | 3200 |
| COc1ccccc1N1CCN(CCNC2CCCc3c(OC)cccc32)CC1 (configuration not stated) | 29 | 49 | – | – | – |
| COc1ccccc1N1CCN(CCC(=O)N[C@@H]2CCCc3c(OC)cccc32)CC1 | – | – | – | 770 | 870 |
| COc1ccccc1N1CCN(CCCNC2CCCc3c(OC)cccc32)CC1 (configuration not stated) | 88 | 106 | – | – | – |
| COc1ccccc1N1CCN(CCCN[C@H]2CCCc3c(OC)cccc32)CC1 | 19 | 68 | 34 | 649 | 2300 |
| NCCCC1(CCCN)CCc2cccc(O)c2C1 | – | – | 2.5 | – | – |
| COc1ccccc1N1CCN(CCCN[C@@H]2CCCc3c(OC)cccc32)CC1 | 243 | 271 | 7 | 1700 | 1900 |
| COc1ccccc1N1CCN(CCN[C@H]2CCCc3c(OC)cccc32)CC1 | 33 | 93 | 7 | 228 | 650 |
| COc1ccccc1N1CCN(CCC(=O)N[C@H]2CCCc3c(OC)cccc32)CC1 | – | – | – | 240 | 2600 |

Other lines, results leading:

| Selectivity [1] | Selectivity [2] | IC50 [3] [nM] | IC50 [4] [nM] | IC50 (D(2) dopamine receptor) [nM] | Structure (SMILES) |
| --- | --- | --- | --- | --- | --- |
| – | – | 1.3 | 33 | – | COc1ccccc1N1CCN(CCC[C@@H]2CCCc3c(OC)cccc32)CC1 |
| – | – | 1.6 | 0.8 | – | COc1ccccc1N1CCN(CCC[C@H]2CCCc3c(OC)cccc32)CC1 |
| 86 | 220 | – | – | – | COc1cccc2c1CCCC2CCCN1CCN(c2ccccc2)CC1 (configuration not stated) |
| 14 | 205 | 4.3 | 61 | 880 | COc1cccc2c1CCC[C@@H]2CCCN1CCN(c2ccccc2)CC1 |
| 396 | 254 | 2.4 | 950 | 610 | COc1cccc2c1CCC[C@H]2CCCN1CCN(c2ccccc2)CC1 |
| 19 | 196 | 4.5 | 85 | 880 | COc1cccc2c1CCC[C@@H]2CCCN1CCN(c2ccccn2)CC1 |
| 122 | 259 | – | – | – | COc1cccc2c1CCCC2CCCN1CCN(c2ccccn2)CC1 (configuration not stated) |
| 252 | 261 | 2.3 | 580 | 600 | COc1cccc2c1CCC[C@H]2CCCN1CCN(c2ccccn2)CC1 |
